# An excerpt weighted towards active compounds, which were near 2.1% of everything screened.
# GSK3A inh: blockers of GSK3A enzyme activity – biochemical, luminescence, cell-free homogeneous, HTS, primary screen | Glycogen synthase kinase-3 alpha (Homo sapiens), P49840 | GSK-3 alpha kinase, ADP-Glo luminescence, 60 min | inhibition, % at 10 µM | hit rate 0.1% among 320,000 | AID 2650, 2010;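 active = more than half of replicates show inhibition above 20%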;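 also: GST-tagged GSK-3 alpha with peptide substrate and 25 µM ATP; 0% = DMSO neutral wells and 100% = GW8510 positive control wells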
# STK33 kinase inh: inhibitors of purified STK33 kinase, primary screen, biochemical, ADP-Glo luminescence, homogeneous, cell-free. inhibition, % at 10 µM. AID 2661, 2010. MBP phosphorylation. Serine/threonine-protein kinase 33 (Homo sapiens), Q9BYT3. hit rate 0.073% among 320,000;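 active = inhibition at or above 25%, using the most active replicate where run in duplicate; inactive = inhibition below 25%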
# MEKK3 PB1 HTS: modulators of MEKK3-MEK5 PB1 binding, primary screen, biochemical, wildtype MEKK3, multiplex bead flow cytometry, Alexa488-MEK5; hit rate 1.4% among 290,000; bead-based flow cytometry, Alexa488-MEK5 binding to MEKK3; actives lie on both sides; 0 = blocked by unlabeled MEK5, 100 = vehicle; binding response (% of control), % at 10 µM;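 active = binding response more than 3 SD above or below the average of its plate-row segment, actives on both sides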;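 also: Alexa488 bead fluorescence after subtracting the streptavidin-only scavenger bead signal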
# Target sequence (Q99759 whole entry, looked up): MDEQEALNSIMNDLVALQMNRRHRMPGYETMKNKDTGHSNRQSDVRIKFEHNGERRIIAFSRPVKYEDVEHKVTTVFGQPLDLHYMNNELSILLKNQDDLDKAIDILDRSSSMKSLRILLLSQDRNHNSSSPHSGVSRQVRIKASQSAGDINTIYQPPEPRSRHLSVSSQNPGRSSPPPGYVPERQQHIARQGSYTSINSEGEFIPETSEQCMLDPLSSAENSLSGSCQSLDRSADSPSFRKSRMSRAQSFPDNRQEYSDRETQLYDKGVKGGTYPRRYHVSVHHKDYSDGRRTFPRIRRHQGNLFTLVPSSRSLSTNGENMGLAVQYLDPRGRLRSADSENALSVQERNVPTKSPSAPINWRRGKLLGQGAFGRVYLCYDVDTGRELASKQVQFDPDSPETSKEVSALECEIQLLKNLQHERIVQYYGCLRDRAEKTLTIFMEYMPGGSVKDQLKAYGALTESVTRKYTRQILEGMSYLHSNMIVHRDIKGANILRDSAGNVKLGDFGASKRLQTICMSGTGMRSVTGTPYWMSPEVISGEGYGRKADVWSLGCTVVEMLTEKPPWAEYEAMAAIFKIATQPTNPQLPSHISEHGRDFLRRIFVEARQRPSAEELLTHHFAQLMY
# MEKK2 WT-MEK5: modulators of MEK5 binding to wildtype MEKK2, primary screen, biochemical, multiplex bead flow cytometry, Alexa488-MEK5; Alexa488-MEK5 binding to MEKK2 WT; actives lie on both sides; binding response (% of control), % at 10 µM; hit rate 1.1% among 290,000; AID 1531, 2009; in the data active = binding response below about 67% or above about 130%
# GSK3B inh: human GSK3beta kinase inhibitors, primary screen, biochemical, cell-free homogeneous, HTS; activity score (negative = inhibition), % at 10 µM; hit rate 0.038% among 300,000; AID 2097, 2009; Glycogen synthase kinase-3 beta (Homo sapiens), P49841; GST-GSK3beta kinase, ADP-Glo luminescence, 60 min; hits give low values;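 active = more than half of replicate wells score below -50%, meaning over 50% inhibition versus plate controls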;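 also: 0% = median DMSO wells and -100% = median GW8510 positive control wells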
#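 Test system: GST-tagged human GSK3beta kinase, cell-free; evaluation: activity score scaled between in-plate DMSO and GW8510 controls; measured by: ADP-Glo luminescence; incubation: 60 min reaction, RT; benchmarks: DMSO and 20 µM GW8510; reagent: peptide substrate plus 25 µM ATP (final); medium: Tris/MgCl2 kinase buffer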
# MEKK2 mut-MEK5: MEK5 binding signal on mutant MEKK2 PB1, primary screen, biochemical, multiplex bead flow cytometry, Alexa488-MEK5. Alexa488-MEK5 binding to MEKK2 mutant. percent response, % at 10 µM. hit rate 0.35% among 290,000. AID 1530, 2009; in the data active = percent response above about 24%, passing the limit was not always enough
# MEKK2wt confirm: modulators of MEK5 binding to wildtype MEKK2, confirmation, biochemical, single concentration, multiplex bead flow cytometry; shares compounds with MEKK3 PB1 HTS; Alexa488-MEK5 binding to MEKK2 WT; actives lie on both sides; binding response (% of control), % at 10 µM; hit rate 2.4% among 5,900; in the data active = binding response below about 16% or above about 210%; inactive = in between
# MEKK2mut-MEK5: mutant MEKK2 PB1-MEK5 binding signal retest – biochemical, single concentration, multiplex bead flow cytometry, confirmation; percent response, % at 10 µM; shares compounds with MEKK3 PB1 HTS; hit rate 2% among 5,900; AID 1893, 2009; Alexa488-MEK5 binding to MEKK2 mutant; in the data active = percent response mostly above about 71%, no sharp cut-off; inactive = mostly below about 38%;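 also: higher means compound restores mutant binding toward wildtype level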
# MEKK3-MEK5 inh: MEKK3 wild-type PB1 binding to MEK5, inhibitors, confirmation, biochemical, bead multiplex flow cytometry, single concentration, wildtype; shares compounds with MEKK3 PB1 HTS; Alexa488-MEK5 binding to MEKK3; hits give low values; binding response (% of control), % at 10 µM; hit rate 1.8% among 5,900; AID 1894, 2009;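 active = binding response below 72% of control, or above a set upper limit, though filed actives all read lower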;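 also: 100% = DMSO only wells and 0% = binding blocked by excess unlabeled MEK5; lower values mean stronger disruption of MEK5 binding to MEKK3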
# * hit, by the source's call; . = no result shown; [ ] = dose if it differs, or a comment.
SMILES,GSK3A inh,STK33 kinase inh,MEKK3 PB1 HTS,MEKK2 WT-MEK5,GSK3B inh,MEKK2 mut-MEK5,MEKK2wt confirm,MEKK2mut-MEK5,MEKK3-MEK5 inh
CCC(C)N1C(=O)/C(=C/c2c(NCCCOC(C)C)nc3c(C)cccn3c2=O)SC1=S (stereo not given),4,0,32*[inhibitor],.,.,123*,59,-22,74
FC(F)(F)c1ccc(-n2cnc3ccccc32)nc1,-2,-1,98,100,4,-2,.,.,.
O=C(c1ccc2snnc2c1)N1CCN(c2ccccc2)CC1,-3,0,129*,131,2,8,92,-8,95
CC(=O)N1CC(=O)N(Cc2ccccc2)/C(=C/c2ccccc2)C1=O,2,-1,132*,118,2,4,97,-4,100
O=C(O)c1cc2cccc(S(=O)(=O)N3CCCCC3)c2cc1O,11,0,99,98,-2,-3,.,.,.
COc1ccc(Nc2oc(-c3ccco3)nc2S(=O)(=O)c2ccc(F)cc2)cc1,2,-1,123,96,-5,-1,.,.,.
COc1ccc(-c2csc(N(CCCN(C)C)C(=O)c3ccccc3C)n2)cc1,2,1,107,143*,1,16,149,23,107
CCCCN(CC)S(=O)(=O)c1ccc(C(=O)N(CCCN(C)C)c2nc3cc(C)cc(C)c3s2)cc1,1,-1,145*,162*,-3,6,.,.,.
O=S(=O)(c1ccc(Cl)cc1)n1ccc(-c2cccc(OCc3c(F)cccc3Cl)c2)n1,-2,0,108,96,1,2,.,.,.
CCCCn1c(N)c(N(CCOC)C(=O)c2ccc(-c3cccc(C(F)(F)F)c3)o2)c(=O)[nH]c1=O,-1,0,.,.,-4,.,.,.,.
CCOP(=O)(OCC)C(Nc1cccc(C(F)(F)F)c1)c1ccc(C)cc1 (stereo not given),-3,0,66*[inhibitor],103,2,0,103,2,108
Cc1cc(C)nc(SCCC(=O)N2CCOCC2)n1,1,0,123*,123,-1,11,99,-1,100
CCn1c(C)nc2cc(C(=O)NNC(=S)Nc3ccc(Cl)cc3)ccc21,1,0,25*[inhibitor],19*[inhibitor],-1,-13,97,5,101
CCOC(=O)c1c(NC(=O)CN2C(=O)NC3(CCCCC3)C2=O)sc(C)c1-c1ccc(C)cc1,0,-3,101,105,-1,4,.,.,.
Cc1ccsc1/C=C(\C#N)C(=O)NCc1cccnc1,0,0,104,107,-1,2,.,.,.
Cc1ccc(-n2nc3c(c2NC(=O)/C=C\c2ccc4c(c2)OCO4)CSC3)c(C)c1,-2,-1,72*[inhibitor],83,0,-7,98,-3,102
CCN(CC)C(=O)c1cc(C(C)(C)C)c(O)c(C(C)(C)C)c1,-1,0,128*,105,2,0,108,8,105
COc1cc(N/C=C(\C(C)=O)c2ccccc2)cc(OC)c1,3,-1,109,108,.,8,.,.,.
Cn1c(N)c(C(=O)CSc2nnc(-c3ccccc3F)n2N)c(=O)n(C)c1=O,1,-1,47*[inhibitor],56,3,-19,101,3,104
CCC1=Nc2cc(C(=O)NCCCOC(C)C)ccc2Sc2ccccc21,-2,0,128*,127,-2,5,95,-1,99
CC(=O)n1c(-c2ccccc2)c(CO)c2ccccc21,-4,0,100,95,1,-1,.,.,.
CCN1CCN(Cc2c(O)ccc3c2O/C(=C\C=C\c2ccccc2OC)C3=O)CC1,7,2,133*,95,1,0,92,-3,97
CCCCNCC(O)(c1ccc(Cl)cc1)c1ccc(Cl)cc1,-2,1,119,146*,0,21,105,-6,84
Cc1ccc(NC(=O)CCNC(=O)c2ccccc2)cc1F,0,-2,101,93,0,2,.,.,.
CC(=O)Nc1cccc(C(=O)N2CCN(Cc3ccccc3)CC2)c1,.,-1,-1.0*[inhibitor],-1.0*[inhibitor],0,-21,107,3,105
SMILES,GSK3A inh,STK33 kinase inh,MEKK3 PB1 HTS,MEKK2 WT-MEK5,GSK3B inh,MEKK2 mut-MEK5,MEKK2wt confirm,MEKK2mut-MEK5,MEKK3-MEK5 inh
CCOC(=O)c1cccc(N/C=C/C(=O)c2ccc(OC)c(OC)c2)c1,1,0,92,92,1,-3,.,.,.
CCCC1=NN(C(=O)CCc2ccccc2O)C(O)(C(F)(F)F)C1 (stereo not given),1,-1,138*,107,3,3,97,3,100
CN(C)CCCN(C(=O)c1ccc(S(=O)(=O)N2CCCCCC2)cc1)c1nc2c(F)cccc2s1,3,-1,105,134*,0,14,127,10,101
CCN1CCN(CCCNC(=O)c2cc3c(s2)-c2ccccc2OC3)CC1,10,-1,102,111,0,3,.,.,.
COc1ccc(CCNC(=O)c2cccc([N+](=O)[O-])c2)cc1OC,-2,-1,.,.,1,.,.,.,.
Cc1ccc(NS(=O)(=O)c2cccc(C(=O)N/N=C/c3ccc4c(c3)OCCO4)c2)c(C)c1,2,-1,129*,110,1,0,97,-3,98
O=C(OCCC1Oc2cccnc2NC1=O)c1ccc(F)cc1 (stereo not given),0,0,99,98,-2,0,.,.,.
